This is a sample that favours compounds with a hit; in the whole collection about 2.1% have one here.
Shn3 inh set2: Schnurri-3 reporter inhibition in Clone20 osteoblasts; Clone20 osteoblast Shn3 3'UTR firefly luciferase, 24 h; inhibition, % at 12.5 µM; actives 0.52% (n = 360,000);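 active means mean inhibition of at least 75% with every replicate also reaching 75%; inconclusive means mean inhibition at least 75% but some replicate below; inactive means mean inhibition below 75%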;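 further: 0% = median of neutral control wells and 100% = pilot-screen positive control compound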
EWS-Fli inh: inhibitors of EWS/Fli oncoprotein transcriptional activity; inhibition, % at 12.6 µM; AID 651661; actives 0.67% (n = 350,000); A673 NR0B1-luciferase reporter, viability-normalised;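 active means mean inhibition of at least 50% after viability correction, with every replicate also passing that limit; inconclusive means mean reaches 50% but only one of two replicates passes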;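 further: firefly luciferase signal divided by Alamar Blue viability fluorescence both relative to DMSO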
LMP1 NFkB inh: Epstein-Barr LMP1 NF-kappaB reporter inhibition | inhibition, % at 12.5 µM | actives 0.69% (n = 350,000) | AID 504558 | LMP1-induced NF-kappaB luciferase reporter cells, luminescence; in the data active means inhibition above about 41%; inconclusive means no clear call, values can overlap the other calls;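 further: 0% = neutral control wells and 100% = reference inhibitor control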
aSyn 5UTR inh: MLPCN primary screen, SNCA 5' untranslated region. alpha-synuclein 5'UTR reporter, inhibitor activity. inhibition, % (tested at 7.5 µM). actives 0.82% (n = 300,000); in the data active means inhibition above about 60%; inconclusive means no clear call, values can overlap the other calls;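 further: H4 neuroglioblastoma cells stably carrying SNCA 5'UTR luciferase fusion; 0% = DMSO wells and 100% = positive control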
PAX8 reporter: inhibitors of PAX8 transcriptional activity in RMG-I cells; inhibition, % at 12.6 µM; AID 652154; RMG-I TPO-luciferase reporter, SteadyGlo, 24 h; actives 1.2% (n = 360,000);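 active means mean replicate inhibition at least 60% with every replicate also reaching 60%; inconclusive means only one of the two criteria is met; inactive means mean below 60% and not all replicates reaching 60%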;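 further: luciferase light reporting Pax8 driven TPO promoter activity; plate controls were median of neutral control wells for no effect and mitoxantrone controls for full effect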
FN deposit inh: fibronectin deposition inhibition; inhibition, % at 12.6 µM; AID 743247; AH1F fibroblasts, Alexa488-fibronectin deposition fluorescence, overnight; actives 0.086% (n = 350,000);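 active means mean inhibition across replicates of 30% or more, regardless of how many single replicates reach that level; inconclusive means mean under 30% yet at least half of replicates reach 30%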;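 further: positive control wells lacked labelled fibronectin entirely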
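Measured by – fluorescence 485/525 nm · System – AH1F fibroblast monolayer, labelled fibronectin deposition · Amount – 10000 cells per well · Buffer or medium – serum-reduced DMEM (2% serum) · Doses – single dose, pinned · Also added – fluorescent fibronectin at 24 nM final · Schedule – 1 h cell attachment, overnight exposure to compound and label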
* = called active by the depositor; ? = inconclusive; / = no result shown.

SMILES	Shn3 inh set2	EWS-Fli inh	LMP1 NFkB inh	aSyn 5UTR inh	PAX8 reporter	FN deposit inh
CC(C)C#Cc1ccc([C@H]2[C@@H](CO)N3CCCCN(CC4CC4)C[C@@H]23)cc1	/	-10.6	/	/	-10.7	/
COC(=O)CCCC[C@@H]1SC[C@@H](NC(=O)OC)[C@@H]1NC(=O)OC	14.6	/	53.4*	12.5	9.9	4.2
COC(=O)c1c(O)ccc(Oc2ccccc2)c1C(=O)OC	3.3	/	47.2*	14.7	/	/
N#Cc1cccc(-c2ccc(C3[C@H]4CNC[C@@H]3N4C(=O)Nc3cccc(F)c3)cc2)c1 (stereo partly specified)	/	/	/	/	/	-1.0
O=C(NC1CCCC(C(F)(F)F)C1)c1ccc([N+](=O)[O-])o1 (stereo unspecified)	46.3	22.0	-12.8	/	75.6*	1.1
COc1ccc(N2C(=O)C(Cl)=C(NCc3ccccc3)C2=O)cc1	-16.6	/	65.1*	-29.7	/	/
C[C@H](CO)N1C[C@H](C)[C@@H](CN(C)Cc2ccccc2)OCCCC[C@H](C)Oc2ccc(NC(=O)Nc3ccc(C(F)(F)F)cc3)cc2C1=O	/	10.1	/	/	95.2*	2.3
Cn1c(SCC(=O)c2ccccc2)nnc1-c1ccccn1	-130.2	-97.5	-27.4	-128.1	89.5*	0.6
CCOc1ccc(C(=O)N/N=C/c2ccc(-c3ccc(S(=O)(=O)Nc4ncccn4)cc3)o2)cc1	-0.2	/	3.5	-22.9	/	-15.2
O=C(NCc1ccccc1)[C@@]1(Cc2ccccc2)COC(c2ccc(OCCCO)cc2)=N1	/	23.0	/	/	6.0	/
CO[C@@H]1CN(C)C(=O)c2ccc(NC(=O)C3CCC3)cc2OC[C@@H](C)N(C(=O)NC(C)C)C[C@H]1C	/	1.9	/	/	/	4.4
COc1ccc(S(=O)(=O)Nc2ccc3c(c2)C(=O)N([C@@H](C)CO)C[C@@H](C)[C@@H](CN(C)C(=O)NC2CCCCC2)OCCCC[C@H](C)O3)cc1	/	-26.6	/	/	-19.6	-8.4
C[C@@H]1CN([C@@H](C)CO)C(=O)c2cccc(NC(=O)c3ccncc3)c2O[C@@H]1CN(C)S(=O)(=O)c1cccs1	/	3.5	/	/	98.3*	/
COc1ccc(-n2c(SCC(=O)Nc3cc(C)on3)nc3c(c2=O)SCC3)cc1	2.3	-6.7	82.6*	11.4	-7.5	1.3
C#CC[N+](C)(C)CCCCCCCCC	20.1	-18.8	-2.2	65.0*	17.8	5.0
C[C@@H]1CN([C@H](C)CO)C(=O)Cc2cc(NS(=O)(=O)c3ccccc3)ccc2O[C@H]1CN(C)S(=O)(=O)c1cn(C)cn1	/	-4.5	/	/	-19.2	/
COc1cccc(Nc2nnc(SCN3C(=O)c4ccccc4C3=O)s2)c1	-5.1	-14.1	-11.8	-51.0	84.0*	-3.5
C[C@H](CO)N1C[C@H](C)[C@H](CN(C)Cc2ccncc2)Oc2ccc(NC(=O)Nc3cccc4ccccc34)cc2CC1=O	/	/	/	/	42.0	/
Cc1cc(Br)cn2c(Cc3cccc(Cl)c3)c(-c3ccco3)nc12	/	2.2	/	/	6.8	-9.6
C/C(=N\Nc1ccc2nncn2n1)c1ccco1	12.9	-7.0	-9.2	-24.6	9.0	-4.7
CCCC(=O)NC1=C(Cl)C(=O)c2ccccc2C1=O	90.5*	26.8	-6.6	/	103.0*	0.7
O=C(c1ccccn1)c1ccc2ccccc2n1	-2.5	3.0	/	3.9	-12.7	-17.3
Cc1cccc2c1NC(=O)/C2=C\C(=O)c1cccs1	16.2	/	11.7	-16.6	/	-0.7
CN1OC[C@@H]2CN[C@H](c3ccc(-c4cc5ccccc5o4)cc3)C[C@@H]21	84.9	/	79.8*	/	/	/
C[C@H](CO)N1C[C@H](C)[C@@H](CN(C)C(=O)Nc2ccc3c(c2)OCO3)OCCCC[C@H](C)Oc2ccc(NC(=O)CCC(F)(F)F)cc2C1=O	/	-16.3	/	/	/	/
SMILES	Shn3 inh set2	EWS-Fli inh	LMP1 NFkB inh	aSyn 5UTR inh	PAX8 reporter	FN deposit inh
COc1ccc(C(=O)N(C)Cc2cnn(Cc3ccccc3)c2)cc1S(=O)(=O)N1CCOCC1	10.0	61.7*	-8.1	/	39.0	11.9
COc1ccc(-c2noc(CCC(=O)NC3CCCCCC3)n2)cc1	29.6	/	7.6	-15.1	-12.5	-3.7
C[C@@H]1CCCCO[C@H](CN(C)Cc2ccccc2)[C@@H](C)CN([C@@H](C)CO)C(=O)c2cc(NC(=O)Nc3ccc(C(F)(F)F)cc3)ccc2O1	/	?	/	/	118.8*	3.6
N#CC1=C(N)Oc2cc(O)ccc2C1c1cccnc1 (stereo unspecified)	8.0	9.0	9.1	2.3	4.7	1.0
CC(=O)OC1CCC2(C)C(CCC3C4CC=C(C(C)=O)C4(C)OC(=O)CC32)C1 (stereo unspecified)	?	15.2	79.3*	/	100.5*	/
Cc1ccc(S(=O)(=O)N(C)C[C@H]2Oc3c(NC(=O)Nc4cccc5ccccc45)cccc3C(=O)N([C@@H](C)CO)C[C@@H]2C)cc1	2.3	3.5	-128.9	/	102.7*	12.5
O=C(Nc1cccc(Cl)c1)N[C@H]1CC[C@@H](CCn2cc(Cc3ccccc3)nn2)O[C@H]1CO	/	6.5	/	/	21.7	1.3
O=C(C[C@@H]1CC[C@@H]2[C@H](COC[C@H](O)CN2C(=O)c2ccc(F)cc2)O1)NCc1cccc(F)c1	/	2.2	/	/	-19.5	1.0
COc1cccc(NC(=O)C(NCCc2ccc(S(N)(=O)=O)cc2)c2ccccc2)c1 (stereo unspecified)	8.0	11.1	-7.4	31.4	74.4*	-7.8
CC[C@]12c3[nH]c4ccc(Cl)cc4c3CCN1C(=O)[C@@H](CC(=O)NC/C=C(\C)CCC=C(C)C)C[C@@H]2C(=O)N1CCN(C(=O)c2ccco2)CC1	14.9	19.0	4.4	/	81.6*	-3.8
CCOC(=O)CCS(=O)(=O)c1nc(-c2ccccc2)cc(C(F)(F)F)n1	97.6*	/	-23.8	-129.3	/	/
O=C(Nc1ccc(F)cc1)N1CCCCN2[C@@H](CO)[C@@H](c3ccc(-c4cccc(F)c4)cc3)[C@@H]2C1	/	72.4*	/	/	105.9*	/
O=C(C[C@H]1CC[C@@H](NS(=O)(=O)c2ccc(F)cc2)[C@H](CO)O1)N1CCC(Cc2ccccc2)CC1	/	6.0	/	/	28.4	/
CCOc1ccccc1C(=O)N[C@H](C(=O)OCc1cc([N+](=O)[O-])cc2c1OCOC2)C(C)C	1.1	/	49.4*	2.6	7.1	-1.3
COCCNc1nnc(Cc2ccc(Cl)cc2)c(=O)[nH]1	18.2	0.0	6.0	3.9	-11.7	0.5
COc1cc(/C=N/NC(=O)c2cc(-c3c(C)nn(-c4ccccc4)c3C)n[nH]2)ccc1O	-13.4	-29.7	-0.1	-54.9	69.4*	7.2
COC(=O)[C@]12CCCCC=C1N(CCC1=CCCCC1)C(=O)[C@H](CC(=O)N1CCN(C(=O)c3ccco3)CC1)C2	/	2.8	/	/	79.0*	11.7
CCCc1cc(=O)oc2c3c(cc(OCC(=O)N[C@@H](C)C(=O)O)c12)OC(C)(C)CC3	0.4	5.9	0.2	-0.4	6.8	-0.5

Assay outcomes from PubChem.
